Data from PubChem BioAssay AID602231 (The Scripps Research Institute Molecular Screening Center, 2012).
Calls of active or inactive are those of the source.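 Rule for the calls: active = calcium level giving half maximal force raised by at least 10% versus DMSO, meaning delta pCa50 at or below about -0.041; inactive = the rest.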

Assay: calcium sensitization of cardiac fiber tension, mechanism study for cardiac RTF sensitizer project, porcine papillary fibers, force transducer (AID 602231)
Conditions: Permeabilized pig cardiac fiber, Ca2+-tension pCa50 shift, at 10 µM; delta pCa50: stronger effect = higher value; maximal force change: measured here: effect on maximal fiber tension
In short: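 assay system = Triton X-100-permeabilized pig left-ventricle papillary muscle fibers, stretched 1.2x | reagent = free Ca2+ series, pCa 8.0–4.5 | signal = fiber tension measured by force transducer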

SMILES | delta pCa50 | maximal force change [%]
CCOC(=O)c1cc2n(c1N)-c1ccccc1C2=O | 0.01 (inactive) | 2.13
Cc1cccn2c(=O)c(/C=C3\SC(=S)N(CC(C)C)C3=O)c(NCCCOC(C)C)nc12 | -0.003 (inactive) | -9.9
Cc1ccc(/C=C2\Oc3c(ccc(O)c3CN3CCN(CCO)CC3)C2=O)cc1 | -0.027 (inactive) | -0.5
CCOC(=O)c1sc(N)c(C#N)c1COC(=O)CNC(=O)c1cc(OC)c(OC)c(OC)c1 | -0.039 (inactive) | 3.3
